# Screens: PubChem, several laboratories
# Hits are enriched below; roughly 9.8% of the tested compounds scored in any of these assays.
# PMI act hi M6P – increases human PMI activity with near-saturating mannose 6-phosphate | coupled PMI enzyme assay, resazurin fluorescence, 20 min; active compounds read high; 1 = untreated enzyme, 0 = substrate-free blank | actives 0.34% (n = 190,000) | P34949 | activation factor at 20 µM;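 active = activation factor of 2 or more at 20 µM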
#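 assay system = human phosphomannose isomerase with PGI, G6PDH, diaphorase coupling enzymes | quantity = 15 ng/mL PMI | incubation = enzyme reaction with compound 20 min at room temperature | medium = HEPES pH 7.4 buffer with MgCl2 and Tween-20 | compound dosing = one concentration, 20 µM, in 1% DMSO | measured by = Diaphorase-driven resazurin-to-resorufin fluorescence, excitation 544, emission 590 nm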
# WT yeast gro inh – growth inhibition of WT yeast, mitochondrial fusion screen; actives 2.1% (n = 190,000); AID 1362; mitochondrial fusion phenotypic screen, WT strain; inhibition, % at 10 µM; in the data active = inhibition above about 58%; tested in S. cerevisiae
# Rad51 HR inh – blocks human Rad51 in homologous recombination; hRad51 DNA strand exchange, fluorescence dequenching; actives 0.085% (n = 200,000); inhibition, % at 10 µM; AID 1385;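 active = inhibition above 40% at the single screening dose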;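 also: 0% = DMSO control wells and 100% = blanks with heterologous ssDNA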
# Target sequence (Q06609 whole entry, looked up): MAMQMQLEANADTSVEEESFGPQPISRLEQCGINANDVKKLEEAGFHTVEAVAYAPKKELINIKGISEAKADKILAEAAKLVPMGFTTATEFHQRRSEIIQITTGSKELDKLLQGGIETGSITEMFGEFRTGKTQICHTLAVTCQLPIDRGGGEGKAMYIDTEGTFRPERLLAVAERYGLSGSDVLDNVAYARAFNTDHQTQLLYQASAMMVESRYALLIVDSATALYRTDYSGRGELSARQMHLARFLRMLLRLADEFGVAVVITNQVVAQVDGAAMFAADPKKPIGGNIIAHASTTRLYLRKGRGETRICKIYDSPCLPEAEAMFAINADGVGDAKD
#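 material = hRad51 filaments on single-stranded DNA | timing = filaments 15 min 37 °C, then compound 30 min | signal = FRET fluorescence dequenching, excitation 485 nm, emission 520 nm | benchmarks = control wells and blank wells on each plate | evaluation = percent inhibition relative to plate controls and blanks | compound = 10 µM final, single point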
# Calpain2 inh – inhibitors of pig calpain II. purified calpain II, fluorogenic peptide substrate, 30 min. inhibition, % at 16 µM. actives 0.37% (n = 220,000);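 active = inhibition above about 50%, limit read from the data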
# PMI act – increases human mannose-6-phosphate isomerase activity; purified human PMI, coupled resazurin fluorescence, 20 min; active compounds read high; 1 = vehicle control, 0 substrate-free wells; activation factor at 20 µM; actives 0.005% (n = 190,000); AID 1214;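 active = activation factor of 2 or more at 20 µM, relative to plate controls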
# L major viab – reduces viability of Leishmania major promastigotes | actives 9% (n = 200,000) | resazurin fluorescence viability | AID 1063 | inhibition, % at 10 µM; in the data active = inhibition above about 50%;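 also: promastigotes grown with compound for 44 hours at 28 °C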
# * hit, by the source's call; nt = no result given.
SMILES,PMI act hi M6P,WT yeast gro inh,Rad51 HR inh,Calpain2 inh,PMI act,L major viab
Cc1ccc(N(CC(=O)NCc2ccccc2Cl)S(=O)(=O)c2cccs2)cc1,0.9,7,5,-1,0.9,2
CCOC(=O)C1CCN(C(=O)C23CC4CC(CC(C4)C2)C3)CC1,1,4,0,0,0.9,104*
Cc1ccc(Cn2ccc(NC(=O)c3cc(-c4ccc(Cl)cc4)on3)n2)cc1,1,-18,3,-13,1,57*
COCC(=O)Nc1ccccc1-c1ccccc1,1,5,-20,20,1,-3
O=C(NCc1cccs1)Nc1cccc(Cl)c1,nt,nt,2,nt,nt,7
CCOC(=O)c1ccccc1NC(=O)c1cn(-c2ccc(C)c(C)c2)c(=O)c2ccccc12,0.9,5,8,-12,0.9,98*
CCN(CC)S(=O)(=O)c1cccc(NC2=NCCCCC2)c1,nt,nt,12,-1,nt,nt
OC(COc1ccc(CNCc2cccnc2)cc1)CN1CCc2ccccc2C1 (stereo not drawn),0.9,-6,5,-16,0.9,90*
CC(C)(C)c1ccc(C(=O)NC(=S)NCc2cccnc2)cc1,1.1,53,nt,28,0.9,12
CCCCn1nc2cc(C(=O)NCCCCc3ccccc3)ccc2c1OCC,1,32,8,-177,1,73*
Cc1cc(NS(=O)(=O)c2ccc(NC(=S)NC(=O)c3ccncc3)cc2)no1,nt,nt,23,11,nt,nt
Cc1ccc(SCCNC(=S)Nc2ccc(C)cc2C)cc1,1.1,69*,3,15,1.1,9
N#Cc1cccc(C(c2nnnn2CCc2ccccc2)N2CCN(C3CCCCC3)CC2)c1 (stereo not drawn),1,-2,8,-22,1.1,81*
COc1ccc(C(c2nnnn2Cc2ccccc2)N2CCN(c3ccccc3)CC2)cc1 (stereo not drawn),1,12,10,13,1,2
CC(C)c1ccc2[nH]c(O)c(N=NC(=O)c3cccc(S(=O)(=O)N4CCCCC4)c3)c2c1,0.6,2,4,-47,0.9,99*
O=C1NC(=S)S/C1=C\c1cc2ccccc2nc1N1CCCCC1,nt,nt,-11,56*,nt,nt
FC(F)(F)c1nnc2n1N=C(c1cccs1)CS2,1,-11,4,-23,1.3,3
O=C(Nc1ccccc1)C(=O)Nc1ccccn1,1.1,3,nt,4,1.1,-8
Cc1ccc2nc(C(F)(F)F)c(C#N)c(N)c2c1,0.9,-3,2,-6,0.9,68*
CC(=O)c1ccccc1OCCCN1CCCCC1,1,7,8,-51,1,90*
CC(C)(C)N/N=C1\CC(c2ccccc2)Oc2ccccc21 (stereo not drawn),0.9,62*,-3,24,0.8,5
CNC(=O)c1nn(-c2ccc(Cl)cc2)ccc1=O,0.9,98*,4,-35,0.9,-2
COCCn1c(SCC(=O)Nc2cc(C(C)(C)C)nn2-c2ccccc2)nc2ccccc2c1=O,1,6,-6,3,1,54*
Cc1ccc(CN2CCN(/N=C/c3ccc(C(F)(F)F)cc3)CC2)c(C)c1,0.9,64*,nt,16,0.9,14
FC(F)c1nc2ccccc2[nH]1,1,-12,27,-25,1,4
SMILES,PMI act hi M6P,WT yeast gro inh,Rad51 HR inh,Calpain2 inh,PMI act,L major viab
CCOC(=O)Cc1cc(=O)n2[nH]c(C)c(-c3ccccc3)c2n1,1.1,7,-2,-54,1.1,-9
CCO[C@H]1OC(C(=O)N2CCCCCCC2)=C[C@@H](c2coc3ccccc3c2=O)[C@@H]1CCCO,1,-6,nt,0,1,-6
O=C(Nn1cnc2ccccc2c1=O)c1ccccc1[N+](=O)[O-],1.1,-9,7,3,1.2,-2
CCCN(CCC)S(=O)(=O)c1ccc(C(=O)Nc2nnc(COC)o2)cc1,1.1,-22,-27,10,1.1,-5
Cc1cccc(C)c1NC(=O)NC1CC2CCC(C1)N2Cc1cccs1 (stereo not drawn),1,12,6,15,1,0
C=C(C)[C@@H]1CC=C(CN2CCC(N3CCC(C(=O)N4CCCC4)CC3)CC2)CC1,1,19,2,3,1,79*
CCCC(=O)NC(c1ccco1)c1cc([N+](=O)[O-])c2cccnc2c1O (stereo not drawn),0.9,-27,0,-88,1.2,4
COc1ccc(-c2cnc3c(c2)CCC3(C#N)C#N)cc1,1,-9,-7,-65,1,32
Cc1cc(C(=O)CN2CCCC(C)C2)c(C)n1-c1ccc(F)cc1 (stereo not drawn),1,-13,-1,-1,1,73*
CC(C)CCNC(=O)NC(=O)COC(=O)/C=C/c1cc(Br)ccc1F,1,-5,5,-3,1.1,-2
O=C(Nc1nc(NC(=O)c2ccco2)n(-c2ccccc2)n1)c1ccccc1,1.3,8,3,26,1.2,100*
COCC(C)NCC(=O)NC(C)CCc1ccccc1 (stereo not drawn),1.1,-1,nt,-1,1,1
COc1cc(OC)nc(Oc2ccccc2C(=O)Oc2cccc(C)c2)n1,0.9,60*,5,33,1,7
CCC(C)c1ccc(NC(=S)NC(C)C2CCCO2)cc1 (stereo not drawn),0.8,66*,nt,16,1,4
COc1ccc2nc(NC(=O)Nc3cccc4ccccc34)sc2c1,0.4,5,0,-28,0.8,-1
Cc1nnc(N/N=C/c2cccc(OCc3ccc(Cl)c(Cl)c3)c2)n1N,0.8,29,8,-6,1,73*
COc1ccc(N(C)S(=O)(=O)c2cccc(C(=O)Nc3ccc4c(c3)OCCO4)c2)cc1,1,23,-9,18,0.9,5
CCOC(=O)c1c(C)n(C)c2ccc(O)c(CN3CCCCC3)c12,0.9,-2,5,1,0.9,31
Cc1nn(-c2nc3ccccc3[nH]2)c(N)c1-c1ccccc1,1,72*,0,-14,1,91*
O=C(NCCc1ccccc1)C(c1cccs1)N(C(=O)CCl)c1ccc(Cl)cc1 (stereo not drawn),1.1,57,nt,-6,1,101*
